ChEMBL document CHEMBL5346861, “Designing quinoline-isoniazid hybrids as potent anti-tubercular agents inhibiting mycolic acid biosynthesis” (Eur J Med Chem, 2022)
Values after ≈ are worked out from the molar mass of the structure shown. Active and inactive are the calls of the source. No cut-off for these calls is given here.

Key:
[1] = tested on: Mycobacterium tuberculosis; test: Antimycobacterial activity against Mycobacterium tuberculosis mc2 6230 assessed as inhibition of bacterial growth measured after 7 days by broth dilution method; format: functional; details: mc2 6230, 168 h, time 7 day
Method in brief: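 Pantothenate auxotroph carrying empty pMV261. 2-fold serial dilutions, 37 °C, no agitation, 7 days. MIC99 is the lowest concentration with no turbidity change. DMSO vehicle control.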

[2] = tested on: Mycobacterium tuberculosis; test: Antimycobacterial activity against Mycobacterium tuberculosis mc2 6230 assessed as reduction in log10 CFU at 5 times of MIC measured after 3 days by time-killing kinetics assay; format: functional; details: time 3 day
Method in brief: (§1)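 Exposed to 1x, 5x or 20x MIC at 37 °C for up to 6 days. Serial dilutions plated on 7H10/OADC/pantothenate and colonies counted after 3 weeks. Mean of four independent experiments in technical triplicate, with SD. DMSO negative control.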

[3] = tested on: Mycobacterium marinum; test: Antimycobacterial activity against Mycobacterium marinum M strain assessed as inhibition of bacterial growth measured after 6 days by broth dilution method; format: functional; details: 144 h, time 6 day
Method in brief: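 MIC99 by 2-fold serial broth dilution in 7H9 with 10% OADC and 0.025% tyloxapol. Inoculum 5.10⁶ CFU/mL. Incubated without agitation at 30 °C, scored for no turbidity change after 6 days. DMSO vehicle control.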

[4] = tested on: Mycobacteroides abscessus; test: Antimycobacterial activity against Mycobacterium abscessus CIP104536 smooth variant assessed as inhibition of bacterial growth measured after 4 days by broth dilution method; format: functional; details: CIP104536, 96 h, time 4 day
Method in brief: (§2)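 MIC99 by CLSI broth 2-fold serial dilution in CaMHB. Inoculum 5.10⁶ CFU/mL. Incubated at 30 °C and read by turbidity after 4 days. DMSO vehicle control, INH reference.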

[5] = tested on: Mycobacteroides abscessus; test: Antimycobacterial activity against Mycobacterium abscessus CIP104536 rough variant assessed as inhibition of bacterial growth measured after 4 days by broth dilution method; format: functional; details: CIP104536, 96 h, time 4 day; method in brief: as §2
[6] = tested on: Mycobacterium tuberculosis; test: Antimycobacterial activity against Mycobacterium tuberculosis mc2 6230 assessed as reduction in log10 CFU at 1 time of MIC measured after 6 days by time-killing kinetics assay; format: functional, organism-based; details: time 6.0 day; method in brief: as §1
[7] = tested on: Mycobacterium tuberculosis; test: Antimycobacterial activity against Mycobacterium tuberculosis mc2 6230 assessed as reduction in log10 CFU at 20 times of MIC measured after 6 days by time-killing kinetics assay; format: functional; details: time 6 day; method in brief: as §1
[8] = Cytotoxicity against human THP-1 cells assessed as reduction in cell viability measured after 24 hrs by resazurin staining based analysis; format: toxicity
Method in brief: (§3)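 THP-1 monocytes differentiated with 20 ng/mL PMA for 48 hrs at 1×10^5 cells/well. Compounds added by serial dilution from 100 µg/mL for 24 or 72 hrs at 37 °C and 5% CO₂. Resazurin 10% for 4 hrs, fluorescence at ex 540/em 590 nm. Mean of three independent experiments in triplicate. INH and RFB reference drugs.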

[9] = tested on: Vero; test: Cytotoxicity against African green monkey Vero cells assessed as reduction in cell viability measured after 24 hrs by resazurin staining based analysis; format: toxicity; details: chlorocebus sabaeus
Method in brief: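 Vero cells in RPMI 1640 with 10% FCS, 2×10^4 cells/well, adhered overnight at 37 °C and 5% CO₂. Compounds added at 100 to 0.78 µg/mL for 24 hrs. 10% resazurin added for 4 hrs, fluorescence read at ex 540/em 590 nm.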

[10] = Cytotoxicity against human THP-1 cells assessed as reduction in cell viability measured after 72 hrs by resazurin staining based analysis; format: toxicity; method in brief: as §3
[11] = Selectivity index, […] Mycobacterium tuberculosis H37Rv to CC50 for cytotoxicity against human THP-1 cells; format: toxicity, cell-based; details: read-out: Selectivity Index
[12] = Selectivity index, […] Mycobacterium marinum M strain to CC50 for cytotoxicity against human THP-1 cells; format: toxicity, cell-based; details: read-out: Selectivity Index
[13] = Selectivity index, […] Mycobacterium abscessus CIP104536 smooth variant to CC50 for cytotoxicity against human THP-1 cells; format: toxicity, cell-based; details: read-out: Selectivity Index
[14] = Selectivity index, […] Mycobacterium abscessus CIP104536 rough variant to CC50 for cytotoxicity against human THP-1 cells; format: toxicity, cell-based; details: read-out: Selectivity Index
[15] = tested on: Mycobacterium tuberculosis; test: Antimycobacterial activity against Mycobacterium tuberculosis mc2 6230 assessed as inhibition of bacterial growth at 1 ug/ml measured after 7 days by broth dilution method; format: functional, organism-based; details: dose 1.0 µg/ml, time 7.0 day
[16] = tested on: Mycobacterium tuberculosis; test: Inhibition of mycolic acid biosynthesis in Mycobacterium tuberculosis mc2 6230 assessed as decrease in alpha-mycolic acid incubated for 15 mins followed by 14C-labeled acetate addition measured after 7 hrs by TLC analysis; format: functional, organism-based; details: time 435.0 min
[17] = tested on: Mycobacterium tuberculosis; test: Inhibition of mycolic acid biosynthesis in Mycobacterium tuberculosis mc2 6230 assessed as decrease in methoxy-mycolic acid incubated for 15 mins followed by 14C-labeled acetate addition measured after 7 hrs by TLC analysis; format: functional, organism-based; details: time 435.0 min
[18] = tested on: Mycobacterium tuberculosis; test: Inhibition of mycolic acid biosynthesis in Mycobacterium tuberculosis mc2 6230 assessed as decrease in keto-mycolic acid incubated for 15 mins followed by 14C-labeled acetate addition measured after 7 hrs by TLC analysis; format: functional, organism-based; details: time 435.0 min

COc1cc(C=O)ccc1OCc1cn(-c2ccnc3cc(Cl)ccc23)nn1
MIC [1]: > 200 mg/L

COc1cc(C=O)ccc1OCc1cn(CCCNc2ccnc3cc(Cl)ccc23)nn1
MIC [1]: > 200 mg/L

O=C(N/N=C/c1ccc(OCc2cn(-c3ccnc4cc(Cl)ccc34)nn2)cc1)c1cnccn1
MIC [1]: > 200 mg/L

O=C(N/N=C/c1ccccc1-n1cc(CN2CCN(c3ccnc4cc(Cl)ccc34)CC2)nn1)c1cnccn1
MIC [1]: > 200 mg/L

COc1cc(/C=N/NC(=O)c2ccncc2)ccc1OCc1cn(CCCNc2ccnc3cc(Cl)ccc23)nn1
Activity [2]: 2 log10CFU/ml | MIC [1]: 0.25 mg/L (≈ 0.438 µM) | MIC [3]: 100 mg/L (≈ 175 µM) | MIC [4]: > 200 mg/L | MIC [5]: > 200 mg/L | Activity [6]: Active | Activity [7]: ~3 log10CFU/ml | CC50 at 24 h [8]: > 100 mg/L | Activity [9]: Non-Toxic | CC50 at 72 h [10]: > 100 mg/L | selectivity ratio [11]: > 200 | selectivity ratio [12]: > 200 | selectivity ratio [13]: > 200 | selectivity ratio [14]: > 200 | Activity [15]: Active

COc1cc(/C=N/NC(=O)c2cnccn2)ccc1OCc1cn(CCCNc2ccnc3cc(Cl)ccc23)nn1
MIC [1]: > 200 mg/L

COc1cc(/C=N/NC(=O)c2cccnc2)ccc1OCc1cn(CCNc2ccnc3cc(Cl)ccc23)nn1
MIC [1]: > 200 mg/L

O=C(N/N=C/c1ccc(OCc2cn(-c3ccnc4cc(Cl)ccc34)nn2)cc1)c1cccnc1
MIC [1]: > 200 mg/L

O=Cc1ccc(OCc2cn(CCNc3ccnc4cc(Cl)ccc34)nn2)cc1
MIC [1]: > 200 mg/L

COc1cc(/C=N/NC(=O)c2cccnc2)ccc1OCc1cn(CCCNc2ccnc3cc(Cl)ccc23)nn1
MIC [1]: > 200 mg/L

COc1cc(/C=N/NC(=O)c2cccnc2)ccc1OCc1cn(-c2ccnc3cc(Cl)ccc23)nn1
MIC [1]: > 200 mg/L

O=Cc1ccc(OCc2cn(-c3ccnc4cc(Cl)ccc34)nn2)cc1
MIC [1]: > 200 mg/L

O=Cc1ccc(OCc2cn(CCCNc3ccnc4cc(Cl)ccc34)nn2)cc1
MIC [1]: 50 mg/L (≈ 119 µM) | MIC [3]: 200 mg/L (≈ 474 µM) | MIC [4]: > 200 mg/L | MIC [5]: > 200 mg/L

O=Cc1ccccc1-n1cc(CN2CCN(c3ccnc4cc(Cl)ccc34)CC2)nn1
MIC [1]: 100 mg/L (≈ 231 µM) | MIC [3]: > 200 mg/L | MIC [4]: > 200 mg/L | MIC [5]: > 200 mg/L

COc1cc(/C=N/NC(=O)c2cnccn2)ccc1OCc1cn(CCNc2ccnc3cc(Cl)ccc23)nn1
MIC [1]: > 200 mg/L

O=C(N/N=C/c1ccc(OCc2cn(CCNc3ccnc4cc(Cl)ccc34)nn2)cc1)c1ccncc1
Activity [2]: 2 log10CFU/ml | MIC [1]: 0.5 mg/L (≈ 0.949 µM) | MIC [3]: 200 mg/L (≈ 380 µM) | MIC [4]: > 200 mg/L | MIC [5]: > 200 mg/L | Activity [6]: Active | Activity [7]: ~3 log10CFU/ml | CC50 at 24 h [8]: > 100 mg/L | Activity [9]: Non-Toxic | CC50 at 72 h [10]: 34 mg/L (≈ 64.5 µM) | Activity [15]: Active

O=C(N/N=C/c1ccccc1-n1cc(CN2CCN(c3ccnc4cc(Cl)ccc34)CC2)nn1)c1cccnc1
MIC [1]: > 200 mg/L

COc1cc(/C=N/NC(=O)c2ccncc2)ccc1OCc1cn(CCNc2ccnc3cc(Cl)ccc23)nn1
Activity [2]: 2 log10CFU/ml | MIC [1]: 0.5 mg/L (≈ 0.898 µM) | MIC [3]: > 200 mg/L | MIC [4]: > 200 mg/L | MIC [5]: > 200 mg/L | Activity [6]: Active | Activity [7]: ~3 log10CFU/ml | CC50 at 24 h [8]: > 100 mg/L | Activity [9]: Non-Toxic | CC50 at 72 h [10]: 73 mg/L (≈ 131 µM) | Activity [15]: Active

CO[C@H]1/C=C/O[C@@]2(C)Oc3c(C)c(O)c4c(c3C2=O)C2=NC3(CCN(CC(C)C)CC3)NC2=C(NC(=O)/C(C)=C\C=C\[C@H](C)[C@H](O)[C@@H](C)[C@@H](O)[C@@H](C)[C@H](OC(C)=O)[C@@H]1C)C4=O [RIFABUTIN]
CC50 at 24 h [8]: 60 mg/L (≈ 70.8 µM)

NNC(=O)c1ccncc1 [ISONIAZID]
MIC [1]: 0.05 mg/L (≈ 0.365 µM) | MIC [3]: 25 mg/L (≈ 182 µM) | MIC [4]: > 200 mg/L | MIC [5]: > 200 mg/L | inhibition [16]: Dose-Dependent Effect | inhibition [17]: Dose-Dependent Effect | inhibition [18]: Dose-Dependent Effect

O=C(N/N=C/c1ccc(OCc2cn(CCNc3ccnc4cc(Cl)ccc34)nn2)cc1)c1cccnc1
MIC [1]: > 200 mg/L

O=C(N/N=C/c1ccc(OCc2cn(-c3ccnc4cc(Cl)ccc34)nn2)cc1)c1ccncc1
Activity [2]: 2 log10CFU/ml | MIC [1]: 0.25 mg/L (≈ 0.517 µM) | MIC [3]: > 200 mg/L | MIC [4]: > 200 mg/L | MIC [5]: > 200 mg/L | Activity [6]: Active | Activity [7]: ~3 log10CFU/ml | CC50 at 24 h [8]: > 100 mg/L | Activity [9]: Non-Toxic | CC50 at 72 h [10]: > 100 mg/L | selectivity ratio [11]: > 200 | selectivity ratio [12]: > 200 | selectivity ratio [13]: > 200 | selectivity ratio [14]: > 200 | Activity [15]: Active

O=C(N/N=C/c1ccc(OCc2cn(CCCNc3ccnc4cc(Cl)ccc34)nn2)cc1)c1cnccn1
MIC [1]: > 200 mg/L

COc1cc(/C=N/NC(=O)c2cnccn2)ccc1OCc1cn(-c2ccnc3cc(Cl)ccc23)nn1
MIC [1]: > 200 mg/L

Clc1ccc2c(N3CCNCC3)ccnc2c1
MIC [1]: 92 mg/L (≈ 371 µM)

COc1cc(/C=N/NC(=O)c2ccncc2)ccc1OCc1cn(-c2ccnc3cc(Cl)ccc23)nn1
Activity [2]: 2 log10CFU/ml | MIC [1]: 0.5 mg/L (≈ 0.973 µM) | MIC [3]: > 200 mg/L | MIC [4]: > 200 mg/L | MIC [5]: > 200 mg/L | Activity [6]: Active | Activity [7]: ~3 log10CFU/ml | CC50 at 24 h [8]: > 100 mg/L | CC50 at 72 h [10]: > 100 mg/L | selectivity ratio [11]: > 200 | selectivity ratio [12]: > 200 | selectivity ratio [13]: > 200 | selectivity ratio [14]: > 200 | Activity [15]: Active

COc1cc(C=O)ccc1OCc1cn(CCNc2ccnc3cc(Cl)ccc23)nn1
MIC [1]: > 200 mg/L

O=C(N/N=C/c1ccc(OCc2cn(CCCNc3ccnc4cc(Cl)ccc34)nn2)cc1)c1cccnc1
MIC [1]: > 200 mg/L

O=C(N/N=C/c1ccc(OCc2cn(CCCNc3ccnc4cc(Cl)ccc34)nn2)cc1)c1ccncc1
Activity [2]: 2 log10CFU/ml | MIC [1]: 0.5 mg/L (≈ 0.924 µM) | MIC [3]: 50 mg/L (≈ 92.4 µM) | MIC [4]: > 200 mg/L | MIC [5]: > 200 mg/L | Activity [6]: Active | Activity [7]: ~3 log10CFU/ml | CC50 at 24 h [8]: > 100 mg/L | Activity [9]: Non-Toxic | CC50 at 72 h [10]: 67 mg/L (≈ 124 µM) | Activity [15]: Active
